Reference: ChEMBL document CHEMBL4376860, “Discovery of Novel Dual Poly(ADP-ribose)polymerase and Phosphoinositide 3-Kinase Inhibitors as a Promising Strategy for Cancer Therapy” (J Med Chem, 2020)
pIC50: −log10 of the molar value. The source made the active and inactive calls. No cut-off for these calls is given here.

Experiments:
Mus musculus = assay: In vivo inhibition of PI3K in BALB/c mouse xenografted with human MDA-MB-468 cells assessed as reduction in BRCA2 expression at 50 mg/kg, ip administered every 2 days for 34 days measured post-last dose by Western blot analysis; format: functional, organism-based
MDA-MB-468 [1] = assay: Inhibition of PI3K in human MDA-MB-468 cells assessed as reduction in pS6 phosphorylation at S240 residue at 1 uM measured after 6 to 72 hrs by Western blot analysis; format: cell-based
Summary of the method: (§1)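 MDA-MB-468 cells seeded overnight, then exposed for 6 h; control medium contained 1‰ DMSO. Lysates run on 8–12% SDS-PAGE and transferred to PVDF. Blots blocked in 5% BSA/TBST and probed for pAKT-Ser473/total AKT or pS6-Ser240/total S6, with β-actin as loading control. HRP secondary with ECL detection; bands quantified by densitometry. Three independent experiments.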

[2] = target: Phosphatidylinositol 4,5-bisphosphate 3-kinase catalytic subunit gamma isoform (Homo sapiens, UniProt P48736); assay: Inhibition of PI3Kgamma (unknown origin) using PIP2 as substrate measured after 1 hr by ADP-glo plus luminescence assay
Sequence of Phosphatidylinositol 4,5-bisphosphate 3-kinase catalytic subunit gamma isoform (P48736 whole entry, canonical isoform): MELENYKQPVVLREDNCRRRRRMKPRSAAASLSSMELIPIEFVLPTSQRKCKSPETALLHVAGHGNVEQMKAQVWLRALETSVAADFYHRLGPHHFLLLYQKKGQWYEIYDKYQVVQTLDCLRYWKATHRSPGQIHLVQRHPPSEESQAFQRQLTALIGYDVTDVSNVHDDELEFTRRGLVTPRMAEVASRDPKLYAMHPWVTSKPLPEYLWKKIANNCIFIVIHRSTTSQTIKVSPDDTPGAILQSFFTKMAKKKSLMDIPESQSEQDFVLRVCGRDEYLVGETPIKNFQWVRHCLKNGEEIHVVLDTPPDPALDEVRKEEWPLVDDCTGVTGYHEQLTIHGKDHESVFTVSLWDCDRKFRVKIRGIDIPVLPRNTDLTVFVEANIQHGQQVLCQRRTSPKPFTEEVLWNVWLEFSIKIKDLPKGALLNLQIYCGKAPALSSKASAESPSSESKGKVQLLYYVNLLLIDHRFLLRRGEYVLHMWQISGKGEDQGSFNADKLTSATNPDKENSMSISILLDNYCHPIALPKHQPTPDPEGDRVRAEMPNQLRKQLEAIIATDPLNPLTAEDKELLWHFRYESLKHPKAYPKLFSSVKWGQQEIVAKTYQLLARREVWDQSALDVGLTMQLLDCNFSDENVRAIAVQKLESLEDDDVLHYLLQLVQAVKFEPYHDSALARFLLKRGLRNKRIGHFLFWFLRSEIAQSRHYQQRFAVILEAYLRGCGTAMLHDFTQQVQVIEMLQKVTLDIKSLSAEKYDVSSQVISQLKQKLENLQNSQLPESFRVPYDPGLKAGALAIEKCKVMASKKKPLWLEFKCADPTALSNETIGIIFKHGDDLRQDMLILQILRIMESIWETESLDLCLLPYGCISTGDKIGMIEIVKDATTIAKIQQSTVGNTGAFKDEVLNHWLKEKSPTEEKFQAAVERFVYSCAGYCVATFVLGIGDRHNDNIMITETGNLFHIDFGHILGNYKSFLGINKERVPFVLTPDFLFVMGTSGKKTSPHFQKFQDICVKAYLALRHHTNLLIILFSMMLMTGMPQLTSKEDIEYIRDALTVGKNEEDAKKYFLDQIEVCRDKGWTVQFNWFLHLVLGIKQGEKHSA

MDA-MB-468 [3] = assay: Inhibition of PI3K in human MDA-MB-468 cells assessed as reduction in AKT phosphorylation at S473 residue at 1 uM measured after 6 to 72 hrs by Western blot analysis; format: cell-based; summary of the method: as §1
MDA-MB-468 [4] = assay: Activation of ERK in human MDA-MB-468 cells assessed as increase in ERK autophosphorylation at T202 residue at 1 uM measured after 6 to 72 hrs by Western blot analysis; format: cell-based
Summary of the method: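 MDA-MB-468 cells seeded in six-well plates, incubated overnight, then treated for 6 h, with 1‰ (v/v) DMSO medium as control. Lysates cleared at 4 °C, protein quantified by BCA, resolved by 8-12% SDS-PAGE and transferred to PVDF. Membranes blocked in 5% BSA/TBST, probed with primary antibodies (pERK-Thr202, total ERK, cleaved PARP, β-actin) and HRP secondary. ECL detection, band densitometry.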

HCC1937 = assay: Potency index, ratio of BKM120 IC50 to test compound IC50 for antiproliferative activity against human HCC1937 cells; format: functional
MDA-MB-468 [5] = assay: Potency index, ratio of BKM120 IC50 to test compound IC50 for antiproliferative activity against human MDA-MB-468 cells; format: functional
[6] = Toxicity in BALB/c mouse xenografted with human MDA-MB-468 cells assessed as mortality at 50 mg/kg, ip administered every 2 days for 34 days; format: organism-based; conditions: in vivo
Summary of the method: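 Nude mice bearing subcutaneous right-flank MDA-MB-468 tumours (2 × 10^6 exponential-phase cells implanted). Randomised at about 100 mm³ tumour volume; 6 mice per group. Dosed ip every 2 days for 34 days. Vehicle controls received PBS with 5% DMSO. Body weight and tumour size recorded every 2 days; tumour volume calculated as ab²/2 from caliper diameters.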

MDA-MB-468 [7] = assay: cells; conditions: Homo sapiens, MDA-MB-468, 168 h, read-out: pIC50 (converted)
MDA-MB-468 [8] = assay: Inhibition of PI3K in human MDA-MB-468 cells assessed as reduction in BRCA1 mRNA level at 1 uM in presence of PARP inhibitor olaparib by Trizol reagent-based RT-PCR analysis; format: cell-based
Summary of the method: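 Total RNA from treated MDA-MB-468 cells extracted with TRIzol. BRCA1 or BRCA2 mRNA quantified by real-time PCR with GAPDH as internal control. Results given as fold change relative to the internal control. Mean ± SD of three independent experiments.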

CAKI-1 = assay: cells; conditions: Homo sapiens, CAKI-1, 168 h, read-out: pIC50 (converted)
Ramos = assay: cells; conditions: Homo sapiens, 168 h, read-out: pIC50 (converted)
HCT-116 = assay: cells; conditions: Homo sapiens, HCT-116, 168 h, read-out: pIC50 (converted)
MDA-MB-468 [9] = assay: Antitumor activity against human MDA-MB-468 cells xenografted in BALB/c mouse assessed as tumor growth inhibition at 27.5 mg/kg, ip administered every 2 days for 34 days and measured at 2 days interval during compound dosing relative to control; format: functional; conditions: MDA-MB-468, ip, read-out: TGI
BXPC-3 = assay: cells; conditions: Homo sapiens, BXPC-3, 168 h, read-out: pIC50 (converted)

Row | Structure (SMILES) | inhibition (Mus musculus) | inhibition (MDA-MB-468 [1]) | pIC50 [2] | inhibition (MDA-MB-468 [3]) | Activity (MDA-MB-468 [4]) | Ratio IC50 (HCC1937) | Ratio IC50 (MDA-MB-468 [5]) | Activity [6] | IC50 (MDA-MB-468 [7]) [µM] | inhibition (MDA-MB-468 [8]) | IC50 (CAKI-1) [µM] | IC50 (Ramos) [µM] | IC50 (HCT-116) [µM] | inhibition in vivo at 27.5 mg/kg (MDA-MB-468 [9]) [%] | IC50 (BXPC-3) [µM]
1 | Nc1cc(C(F)(F)F)c(-c2nc3c(c(N4CCOCC4)n2)CCN(C(=O)c2cc(Cc4n[nH]c(=O)c5ccccc45)ccc2F)C3)cn1 | Active | Active | 6.08 | Active | Active | >=4 | >=4 | Non-Toxic | – | – | – | – | – | – | –
2 | Nc1cc(C(F)(F)F)c(-c2cc(N3CCOCC3)nc(N3CCOCC3)n2)cn1 [BUPARLISIB] | – | – | – | – | – | – | – | – | 1.29 | Active | 1.86 | 1.17 | 1.23 | 33.4 | 2.45
